Laboratory results from ChEMBL document CHEMBL1138555, “N-acylated and N,N'-diacylated imidazolidine-2-thione derivatives and N,N'-diacylated tetrahydropyrimidine-2(1H)-thione analogues: synthesis and antiproliferative activity” (Eur J Med Chem, 2009).

Tests used:
Assay type in all cases: functional
[1] = tested on: SW-620; experiment: Growth inhibition of human SW620 cells after 48 hrs by sulforhodamine B assay; conditions: SW-620, 48 h
Method in brief: (§1)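 NCI in vitro panel screen. Compounds tested at five 10-fold dilutions, 10^-4 to 10^-8 M. Cells in 96-well plates were exposed for the last 48 h of a 72 h incubation. Viability/growth was read by sulforhodamine B protein assay. GI50 is the concentration giving 50% growth inhibition. Values beyond the tested range are reported as greater or less than the maximum or minimum concentration.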

[2] = tested on: K562; experiment: Growth inhibition of human K562 cells after 48 hrs by sulforhodamine B assay; conditions: K562, 48 h
Method in brief: (§2)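 NCI screen panel. Five 10-fold concentrations from 10^-4 to 10^-8 M. Exposure for the last 48 h of a 72 h incubation. Growth estimated by sulforhodamine B protein assay. GI50 is the concentration giving 50% growth inhibition. Where that level was not reached or was exceeded, the value is given as above or below the highest or lowest concentration tested.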

[3] = tested on: CAKI-1; experiment: Growth inhibition of human Caki1 cells after 48 hrs by sulforhodamine B assay; conditions: CAKI-1, 48 h; method in brief: as §2
[4] = tested on: SK-MEL-28; experiment: Growth inhibition of human SK-MEL-28 cells after 48 hrs by sulforhodamine B assay; conditions: SK-MEL-28, 48 h; method in brief: as §2
[5] = tested on: SNB-75; experiment: Growth inhibition of human SNB75 cells after 48 hrs by sulforhodamine B assay; conditions: SNB-75, 48 h; method in brief: as §1
[6] = tested on: DU-145; experiment: Growth inhibition of human DU145 cells after 48 hrs by sulforhodamine B assay; conditions: DU-145, 48 h; method in brief: as §2
[7] = tested on: OVCAR-5; experiment: Growth inhibition of human OVCAR5 cells after 48 hrs by sulforhodamine B assay; conditions: OVCAR-5, 48 h; method in brief: as §2
[8] = tested on: HT-29; experiment: Growth inhibition of human HT-29 cells after 48 hrs by sulforhodamine B assay; conditions: HT-29, 48 h; method in brief: as §2
[9] = tested on: U-251; experiment: Growth inhibition of human U251 cells after 48 hrs by sulforhodamine B assay; conditions: U-251, 48 h; method in brief: as §1
[10] = tested on: CCRF-CEM; experiment: Growth inhibition of human CCRF-CEM cells after 48 hrs by sulforhodamine B assay; method in brief: as §2
[11] = tested on: NCI-H23; experiment: Growth inhibition of human NCI-H23 cells after 48 hrs by sulforhodamine B assay; conditions: NCI-H23, 48 h; method in brief: as §2
[12] = tested on: NCI-H460; experiment: Growth inhibition of human NCI-H460 cells after 48 hrs by sulforhodamine B assay; conditions: NCI-H460, 48 h; method in brief: as §2
[13] = tested on: NCI/ADR-RES; experiment: Growth inhibition of human NCI/ADR-RES cells after 48 hrs by sulforhodamine B assay; method in brief: as §2
[14] = tested on: SF-539; experiment: Growth inhibition of human SF539 cells after 48 hrs by sulforhodamine B assay; conditions: SF-539, 48 h; method in brief: as §2
[15] = tested on: T47D; experiment: Growth inhibition of human T47D cells after 48 hrs by sulforhodamine B assay; method in brief: as §1
[16] = tested on: HL-60(TB); experiment: Growth inhibition of human HL-60(TB) cells after 48 hrs by sulforhodamine B assay; conditions: HL-60, 48 h
Method in brief: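 NCI 60-cell-line screen protocol: cells exposed to compound at five 10-fold dilutions from 10^-4 to 10^-8 M for the last 48 h of a 72 h incubation. Sulforhodamine B protein assay estimated viability/growth. GI50 (50% growth inhibition) derived; where not reached or exceeded, reported as greater or less than the highest or lowest concentration tested.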

[17] = tested on: SR; experiment: Growth inhibition of human SR cells after 48 hrs by sulforhodamine B assay; method in brief: as §1
[18] = tested on: UO-31; experiment: Growth inhibition of human UO31 cells after 48 hrs by sulforhodamine B assay; conditions: UO-31, 48 h; method in brief: as §1
[19] = tested on: SK-MEL-5; experiment: Growth inhibition of human SK-MEL-5 cells after 48 hrs by sulforhodamine B assay; conditions: SK-MEL-5, 48 h; method in brief: as §2

Row | Compound | GI50 [1] | GI50 [2] | GI50 [3] | GI50 [4] | GI50 [5] | GI50 [6] | GI50 [7] | GI50 [8] | GI50 [9] | GI50 [10] | GI50 [11] | GI50 [12] | GI50 [13] | GI50 [14] | GI50 [15] | GI50 [16] | GI50 [17] | GI50 [18] | GI50 [19]
1 | O=C(c1ccc(Cl)cc1Cl)N1CCN(C(=O)c2ccc(Cl)cc2Cl)C1=S | 28.2 µM | 31.4 µM | 22.1 µM | 18.4 µM | 22.3 µM | 30.6 µM | 21.6 µM | 20.4 µM | 17.8 µM | 19.5 µM | 19.8 µM | 35.4 µM | 24.8 µM | 27.2 µM | 19.5 µM | 16.6 µM | – | – | –
2 | O=C(c1ccc(Cl)c(Cl)c1)N1CCN(C(=O)c2ccc(Cl)c(Cl)c2)C1=S | 21.3 µM | 16.5 µM | 14 µM | 30.6 µM | 18.9 µM | 14.7 µM | 24.3 µM | 24.2 µM | 16.4 µM | 4.5 µM | 22 µM | 22 µM | 34.4 µM | 15.1 µM | 17.5 µM | 12.7 µM | – | – | –
3 | O=C(c1ccco1)N1CCN(C(=O)c2ccco2)C1=S | 5.5 µM | 1 µM | 5.1 µM | 5.5 µM | 10.4 µM | 2.7 µM | 17.8 µM | 5 µM | 9 µM | 1.2 µM | 19.5 µM | 3.3 µM | 15.6 µM | 3 µM | 4.9 µM | 4 µM | 1800 nM | 3700 nM | 10.1 µM
4 | COc1cc(C(=O)N2CCN(C=O)C2=S)cc(OC)c1OC | 26.8 µM | 30.8 µM | 13.6 µM | 29.5 µM | 10.9 µM | 19.6 µM | 48.5 µM | 26.7 µM | 16.4 µM | 18.3 µM | 25.9 µM | 34 µM | 36.1 µM | 21.3 µM | 20.7 µM | 23.4 µM | – | 70 nM | –
5 | COc1cc(C(=O)N2CCN(C(=O)c3cc(OC)c(OC)c(OC)c3)C2=S)cc(OC)c1OC | 20.3 µM | 24.9 µM | 12.3 µM | 17.2 µM | 7.1 µM | 13.6 µM | 23.2 µM | 22.7 µM | 16.3 µM | 12.2 µM | 18.7 µM | 27.2 µM | 26.8 µM | 14.5 µM | 13.1 µM | 16 µM | – | 200 nM | –
6 | O=CN1CCN(C(=O)c2ccco2)C1=S | 5.5 µM | 2.6 µM | 5.1 µM | 26.2 µM | 8.6 µM | 2.5 µM | 18 µM | 7.5 µM | 14.1 µM | 3.6 µM | 16.7 µM | 7.3 µM | 24.5 µM | 2.5 µM | 4 µM | 2.8 µM | 2100 nM | 4500 nM | 12.7 µM
7 | O=C(c1cc(Cl)cc(Cl)c1)N1CCN(C(=O)c2cc(Cl)cc(Cl)c2)C1=S | 11.1 µM | 4.8 µM | 9.7 µM | 12.2 µM | 14.1 µM | 10.5 µM | 22.9 µM | 22.2 µM | 12.9 µM | 3.3 µM | 14.8 µM | 20.8 µM | 31.7 µM | 12.8 µM | 6.5 µM | 3.3 µM | 3300 nM | 2300 nM | 16.1 µM
8 | O=C(c1cccs1)N1CCN(C(=O)c2cccs2)C1=S | 4.8 µM | 3.5 µM | 3.4 µM | 3.8 µM | 1.4 µM | 3.3 µM | 17.1 µM | 11.9 µM | 7.9 µM | 2.1 µM | 10.6 µM | 18.7 µM | 19.1 µM | 1.8 µM | 4.6 µM | 2.2 µM | 3400 nM | 2300 nM | 4.6 µM
